One data set has as its system Colo320DM cells. The data set is described as follows: Colo320DM cell viability assay. The format is cell-based, human. To be noted: read-out: IC50, growth of Colo320DM, 72 h.
Data set [1] addresses T1, β-cat (Homo sapiens, UniProt P35222).
T1 sequence (P35222 1-781): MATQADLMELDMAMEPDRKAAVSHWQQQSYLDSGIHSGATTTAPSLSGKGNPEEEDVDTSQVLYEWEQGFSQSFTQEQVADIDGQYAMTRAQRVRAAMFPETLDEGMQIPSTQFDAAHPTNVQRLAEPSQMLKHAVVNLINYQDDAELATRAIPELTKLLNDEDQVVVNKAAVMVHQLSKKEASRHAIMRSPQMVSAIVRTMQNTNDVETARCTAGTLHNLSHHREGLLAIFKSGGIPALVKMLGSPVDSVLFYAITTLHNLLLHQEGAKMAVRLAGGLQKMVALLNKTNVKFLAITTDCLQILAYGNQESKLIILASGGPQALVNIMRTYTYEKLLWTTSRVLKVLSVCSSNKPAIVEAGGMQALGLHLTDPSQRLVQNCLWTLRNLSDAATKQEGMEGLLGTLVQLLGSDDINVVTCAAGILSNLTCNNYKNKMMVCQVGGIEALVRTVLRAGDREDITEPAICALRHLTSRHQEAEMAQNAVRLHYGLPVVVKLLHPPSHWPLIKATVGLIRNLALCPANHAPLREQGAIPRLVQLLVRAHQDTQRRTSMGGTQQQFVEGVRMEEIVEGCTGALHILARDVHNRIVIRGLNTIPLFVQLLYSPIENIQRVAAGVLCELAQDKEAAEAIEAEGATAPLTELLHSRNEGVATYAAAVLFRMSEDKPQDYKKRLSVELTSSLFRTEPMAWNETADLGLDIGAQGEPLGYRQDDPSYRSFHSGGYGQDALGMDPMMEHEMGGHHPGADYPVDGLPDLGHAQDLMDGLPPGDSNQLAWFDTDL
The data set is described as follows: ALPHA binding assay.

Data set [2] addresses T1, β-cat. The data set is described as follows: HTRF binding assay. (In general: In TR-FRET formats the signal depends on donor and acceptor labels being close together.)
The next data set can be described thus: Plasma stability assay. It counts as in vitro ADME, BALB/c nude mice. The settings on record: BALB/c nude, mouse.
Data set [3] addresses histidine-tagged β-catenin (β-cat) protein (UniProt P35222). Nature of the data set: AlphaScreen or HTRF. Background: In Alpha technology, singlet oxygen from a donor bead excites a nearby acceptor bead.
The nature of another data set: PK profiling in mice. It counts as in vivo, BALB/c mice.
Data set [4] is described as follows: Dose-escalating toxicity study. The format is in vivo, BALB/c mice. The gist of the method: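 BALB/c mice received vehicle control or test compound at 10, 15 or 20 mg/kg by i.p. injection, once daily for 14 days. Serum chemistry and hematology were done after the 2-week treatment and compared with vehicle-treated animals.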

Read-outs that look alike come from different tables or passages of the source. Bridge positions count the residues as written; N and C are the ends. Square brackets hold non-standard residues; d marks the D form. Peptide text beside a SMILES is read from it. * marks the point of attachment. Biotin = O=C1N[C@H]2[C@H](CS[C@H]2CCCCC(=O)*)N1; 2Nal = N[C@@H](Cc1ccc2ccccc2c1)C(=O)O; S5 = C=CCCC[C@](C)(N)C(=O)O

Consider seven molecules from article PMC6506245 (Science Advances, 2019).

`O=C1[C@H](Cc2ccc(O)cc2)N2C(=O)CCN(C(=O)NCc3ccccc3)[C@H]2CN1Cc1cccc2ccccc12` [ICG-001]: the IC50 (as a rule, the concentration that inhibits the measured activity by half) in the data set on Colo320DM cells (CellTiter-Glo) came out at 15000 nM.
For the molecule `CCCC[C@H](NC(=O)[C@H](CCCNC(=N)N)NC(=O)[C@H](CCC(N)=O)NC(=O)[C@@H](NC(=O)[C@]1(C)CCCC=CCCC[C@](C)(NC(=O)[C@H](CC(C)C)NC(=O)[C@H](CO)NC(=O)[C@H](CCCNC(=N)N)NC(=O)[C@H](CCC(=O)O)NC(=O)[C@H](CCCNC(=N)N)NC(=O)[C@H](Cc2c[nH]cn2)NC(=O)[C@H](CCC(=O)O)NC(=O)[C@H](CC(C)C)NC(=O)[C@H](CCC(N)=O)NC(=O)[C@H](CCC(=O)O)NC(=O)[C@H](CCC(N)=O)NC(=O)[C@H](CO)NC(=O)[C@H](CC(C)C)NC(C)=O)C(=O)N[C@@H]([C@@H](C)O)C(=O)N[C@@H](CC(C)C)C(=O)N[C@@H](CCCNC(=N)N)C(=O)N1)[C@@H](C)CC)C(=O)N[C@@H](CC(C)C)C(=O)N[C@@H](Cc1ccccc1)C(N)=O` [SAH-BCL9B], the Kd (usually the free concentration of one partner at which half of the binding sites on the other are occupied at equilibrium, for simple one-to-one binding) turned out to be 142 nM on β-cat [1] and 192 nM on β-cat [2].
Take `CC[C@H](C)[C@H](NC(=O)[C@H](CC(=O)O)NC(=O)[C@H](CCCNC(=N)N)NC(=O)[C@H](CC(C)C)NC(=O)[C@@H](NC(=O)[C@H](CCC(N)=O)NC(=O)[C@H](CC(C)C)NC(=O)[C@H](CO)NC(=O)[C@H](CCCNC(=N)N)NC(=O)[C@H](CCC(=O)O)NC(=O)[C@H](CCCNC(=N)N)NC(=O)[C@H](Cc1c[nH]cn1)NC(=O)[C@H](CCC(=O)O)NC(=O)[C@H](CC(C)C)NC(=O)[C@H](CCC(N)=O)NC(=O)[C@H](CCC(=O)O)NC(=O)[C@H](CCC(N)=O)NC(=O)[C@H](CO)NC(=O)[C@H](CC(C)C)NC(=O)CCCC[C@@H]1SC[C@@H]2NC(=O)N[C@@H]21)[C@@H](C)O)C(=O)N[C@@H](CCC(N)=O)C(=O)N[C@@H](CCCNC(=N)N)C(=O)N[C@@H](CCSC)C(=O)N[C@@H](CC(C)C)C(=O)N[C@@H](Cc1ccccc1)C(=O)O` [BCL9-HD2A] (Biotin-LSQEQLEHRERSLQTLRDIQRMLF-OH): the Kd at β-cat [1] was 14.3 nM; at β-cat [2], 38.3 nM.
In the case of `CCN(CC)CCOC(=O)c1ccc(N)cc1` [Procaine, reference compound], in “Plasma stability assay”, the fraction remaining (in general, the share of the starting amount still present when the sample was taken) at 1 h, 2 µM was 0.02%.
In data set [3], “hsBCL9CT-24 (hydrocarbon-stapled BCL9-HD2 peptide)” returned a Kd of 4.21 nM.
`CC[C@H](C)[C@@H]1NC(=O)[C@@](C)(NC(=O)[C@H](CCCNC(=N)N)NC(=O)[C@H](CC(C)C)NC(=O)[C@@H](NC(=O)[C@H](CCC(N)=O)NC(=O)[C@H](CC(C)C)NC(C)=O)[C@@H](C)O)CCCC=CCCC[C@@](C)(C(=O)N[C@@H](CC(C)C)C(=O)N[C@@H](Cc2ccc3ccccc3c2)C(N)=O)NC(=O)[C@H](CCCNC(=N)N)NC(=O)[C@H](CCC(N)=O)NC1=O` [hsBCL9CT-24] (Ac-LQTLR[S5]IQR[S5]L[2Nal]-NH2; staple 6-10): binding at β-cat [1] was put at a Kd of 4.73 nM. Further, the bioavailability (commonly the share of a dose that reaches the circulation, judged against a reference dose that is usually intravenous) in the data set “PK profiling in mice” (BALB/c, mouse, plasma, sc, 10 mg/kg) is 56%. Also, in “PK profiling in mice” (i.m. 5 mg/kg, BALB/c mice n = 2, table S2A), the “Terminal t1/2” value was 10.6 h. For the same molecule, the half-life – broadly, how long it takes for the measured level to halve – at 2 µM in “Plasma stability assay” is 5.13 h. In addition, the “survival in toxicity study” value in data set [4] (10, 15, or 20 mg/kg i.p., QD over 14 days) was “All animals survived the duration of study”. Moreover, in data set [4] (after a 2-week treatment period, 20 mg/kg QD (fig. S4I)), the “serum chemistry and hematology versus vehicle control” value is “no difference”. In addition, in data set [4] (i.p. QD over 14 days (fig. S4C: 10 mg/kg)), the “toxicity in brain, lung, kidney, liver, heart, and spleen tissues by histology” value was “minimal toxicity”. In addition, in the data set on Colo320DM cells (CellTiter-Glo), the IC50 stood at 1450 nM.
For `Cc1cc(-c2ncc(CC(=O)Nc3ccc(-c4cnccn4)cn3)cc2C)ccn1` [LGK-974], in the data set with Colo320DM cells (Homo sapiens, COLO 320DM), the IC50 worked out at 18500 nM.
